Experiments:
Assay type in all cases: functional
Homo sapiens [1] = species: Homo sapiens; assay: Sensory evaluation was done at a concentration of 100000 p.p.m. against property of bitterness.
Summary of the method: (§1)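 Aqueous sample solutions were tasted at about pH 7, so carboxylic acids were in ionized form.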

Homo sapiens [2] = species: Homo sapiens; assay: Sensory evaluation was done for sweetness at a concentration of 100000 p.p.m. against compound potency calculated on weight basis.
Summary of the method: (§2)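 Solutions were tasted at about pH 7. Sweetness potency was expressed two ways: Pw, calculated on a weight basis, and Pm, calculated on a molar basis.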

Homo sapiens [3] = species: Homo sapiens; assay: Sensory evaluation was done at a concentration of 100000 p.p.m. against property of sweetness.; summary of the method: as §1
Homo sapiens [4] = species: Homo sapiens; assay: Sensory evaluation was done at a concentration of 100000 p.p.m. against other properties.; summary of the method: as §1
Homo sapiens [5] = species: Homo sapiens; assay: Sensory evaluation was done for sweetness at a concentration of 100000 p.p.m. against sample intensity relative to 10% sucrose.
Summary of the method: (§3)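 Sweetness tasted in solutions held near pH ~7, so carboxylic acids are ionized. Potency is reported two ways: on a weight basis (Pw) and on a molar basis (Pm).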

Homo sapiens [6] = species: Homo sapiens; assay: Sensory evaluation was done for sweetness at a concentration of 100000 p.p.m. against compound potency calculated on a molar basis.; summary of the method: as §2
Homo sapiens [7] = species: Homo sapiens; assay: Sensory evaluation was done for sweetness at a concentration of 250 p.p.m. against sample intensity relative to 10% sucrose.; summary of the method: as §3
Homo sapiens [8] = species: Homo sapiens; assay: Sensory evaluation was done at a concentration of 250 p.p.m. against other properties.; summary of the method: as §1
Homo sapiens [9] = species: Homo sapiens; assay: Sensory evaluation was done at a concentration of 250 p.p.m. against property of bitterness.; summary of the method: as §1
Homo sapiens [10] = species: Homo sapiens; assay: Sensory evaluation was done for sweetness at a concentration of 250 p.p.m. against compound potency calculated on weight basis.; summary of the method: as §3
Homo sapiens [11] = species: Homo sapiens; assay: Sensory evaluation was done at a concentration of 250 p.p.m. against property of sweetness.; summary of the method: as §1
Homo sapiens [12] = species: Homo sapiens; assay: Sensory evaluation was done for sweetness at a concentration of 250 p.p.m. against compound potency calculated on a molar basis.; summary of the method: as §3

SMILES | Sensory evaluation (Homo sapiens [1]) | Pw (Homo sapiens [2]) | Sensory evaluation (Homo sapiens [3]) | Sensory evaluation (Homo sapiens [4]) | Ip (Homo sapiens [5]) | Pm (Homo sapiens [6]) | Ip (Homo sapiens [7]) | Sensory evaluation (Homo sapiens [8]) | Sensory evaluation (Homo sapiens [9]) | Pw (Homo sapiens [10]) | Sensory evaluation (Homo sapiens [11]) | Pm (Homo sapiens [12])
OC[C@H]1O[C@@](CO)(O[C@H]2O[C@H](CO)[C@@H](O)[C@H](O)[C@H]2O)[C@@H](O)[C@@H]1O [SUCROSE] | 0 | 1 | 100 | 0 | 1 | 1 |  |  |  |  |  | 
COc1ccc(CCC(=O)c2c(O)cc(O[C@@H]3O[C@H](CO)[C@@H](O)[C@H](O)[C@H]3O[C@@H]3O[C@@H](C)[C@H](O)[C@@H](O)[C@H]3O)cc2O)cc1O [NEOHESPERIDIN DIHYDROCHALCONE] |  |  |  |  |  |  | 1.2 | 16 | 3 | 480 | 81 | 860
